In ChEMBL document CHEMBL1671769, “Tissue penetration and pharmacokinetics of tigecycline in diabetic patients with chronic wound infections described by using in vivo microdialysis” (Antimicrob Agents Chemother, 2010):
Values after ≈ are worked out from the molar mass of the structure shown.

Experiments:
[1] = Ratio of AUC (0 to 24 hrs) in patient with complicated skin and skin structure infections to MIC for Staphylococcus aureus; type: functional
[2] = Cmax in plasma of diabetic patient with chronic wound infection at […], iv loading dose followed by […], iv BID for 2 to 3 doses by microdialysis; type: ADME, organism-based; set-up: route intravenous; settings: human
Outline: (§1)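 Eight adult diabetic patients; IV 100 mg loading dose over 1 h via peripheral vein, then 50 mg over 1 h every 12 h for 2–3 further doses. Heparinized venous blood from contralateral arm at 0–12 h over a steady-state interval; plasma stored −80°C; HPLC (linear 0.05–5 μg/ml). Noncompartmental analysis: Cmax by inspection, log-linear trapezoidal AUC0-24, t1/2 = 0.693/λz (≥3 terminal points), […].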

[3] = Terminal half life in wound interstitial fluid of diabetic patient with chronic wound infection at […], iv loading dose followed by […], iv BID for […] by microdialysis; type: ADME, organism-based; settings: human
Outline: (§2)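 Subcutaneous microdialysis probes (30 mm membrane, 20 kDa cutoff) placed before dosing, one within 10 cm of wound margin and one in uninfected thigh of the same limb. Patients given IV 100 mg load then 50 mg q12h.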

[4] = Tmax in wound interstitial fluid of diabetic patient with chronic wound infection at […], iv loading dose followed by […], iv BID for […] by microdialysis; type: ADME, organism-based; settings: human; outline: as §2
[5] = Drug penetration in wound interstitial fluid of diabetic patient with chronic wound infection at […], iv loading dose followed by […], iv BID for […] by microdialysis; type: ADME, organism-based; settings: human, in vivo
Outline: (§3)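 Tissue penetration is interstitial AUC0-24 (wound or thigh, microdialysis, recovery-corrected) divided by free plasma AUC0-24 × 100. Free plasma values come from the protein-binding polynomial applied to total concentrations. Sampling over a 12-h steady-state interval after IV 100 mg load then 50 mg q12h. Sites were compared by t test or Mann-Whitney.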

[6] = Terminal half life in plasma of diabetic patient with chronic wound infection at […], iv loading dose followed by […], iv BID for 2 to 3 doses by microdialysis; type: ADME, organism-based; settings: human; outline: as §1
[7] = fAUC (0 to 24 hrs) to MIC for Staphylococcus aureus infected in thigh of ICR mouse; type: functional, Thigh muscle
[8] = AUC (0 to 24 hrs) in thigh interstitial fluid of diabetic patient with chronic wound infection at […], iv loading dose followed by […], iv BID for […] by microdialysis; type: ADME, organism-based; set-up: time < 24 hr, route intravenous; settings: human; outline: as §2
[9] = Tmax in plasma of diabetic patient with chronic wound infection at […], iv loading dose followed by […], iv BID for 2 to 3 doses by microdialysis; type: ADME, organism-based; settings: human; outline: as §1
Plasma [10] = experiment: fCmax in plasma of diabetic patient with chronic wound infection at […], iv loading dose followed by […], iv BID for 2 to 3 doses by microdialysis; type: ADME, organism-based; settings: human, in vivo
Outline: (§4)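 Steady-state plasma after IV 100 mg loading then 50 mg every 12 h (1-h infusions) in diabetic patients. Total HPLC plasma levels converted to free using a polynomial fitted to ultrafiltration-derived percent unbound versus plasma concentration (y = y0 + a/x + b/x² + c/x³). Free-drug profiles analysed noncompartmentally; Cmax by visual inspection.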

Plasma [11] = experiment: Clearance at steady state in plasma of diabetic patient with chronic wound infection at […], iv loading dose followed by […], iv BID for 2 to 3 doses by microdialysis; type: ADME, organism-based; settings: human, in vivo; outline: as §1
Staphylococcus aureus = experiment: Antimicrobial activity against methicillin-resistant Staphylococcus aureus by CLSI method; type: functional
[12] = Cmax in thigh interstitial fluid of diabetic patient with chronic wound infection at […], iv loading dose followed by […], iv BID for […] by microdialysis; type: ADME, organism-based; set-up: route intravenous; settings: human; outline: as §2
[13] = Ratio of AUC (0 to 24 hrs) in plasma diabetic patient with chronic wound infection to MIC for methicillin-resistant Staphylococcus aureus; type: functional
Outline: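 Eight adult diabetic patients; tigecycline 100 mg IV over 1 h, then 50 mg over 1 h every 12 h for 2–3 more doses. Venous plasma was sampled over the 12-h steady-state interval and total drug measured by HPLC.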

[14] = Terminal half life in thigh interstitial fluid of diabetic patient with chronic wound infection at […], iv loading dose followed by […], iv BID for […] by microdialysis; type: ADME, organism-based; settings: human; outline: as §2
[15] = Drug recovery in wound interstitial fluid of diabetic patient with chronic wound infection at […], iv loading dose followed by […], iv BID for 2 to 3 doses by microdialysis; type: ADME, organism-based; settings: human, in vivo
Outline: (§5)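 In vivo recovery by retrodialysis for each catheter after the final sampling. Perfusate was lactated Ringer's containing 500 μg/ml drug, perfused for 1 h at 2 μl/min. Recovery = 100 − (100 × Cdialysate/Cperfusate), measured by HPLC.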

[16] = Tmax in thigh interstitial fluid of diabetic patient with chronic wound infection at […], iv loading dose followed by […], iv BID for […] by microdialysis; type: ADME, organism-based; settings: human; outline: as §2
[17] = fTmax in plasma of diabetic patient with chronic wound infection at […], iv loading dose followed by […], iv BID for 2 to 3 doses by microdialysis; type: ADME, organism-based; settings: human; outline: as §4
[18] = Cmax in wound interstitial fluid of diabetic patient with chronic wound infection at […], iv loading dose followed by […], iv BID for […] by microdialysis; type: ADME, organism-based; set-up: route intravenous; settings: human; outline: as §2
[19] = Drug penetration in thigh interstitial fluid of diabetic patient with chronic wound infection at […], iv BID for […] by microdialysis; type: ADME, organism-based; settings: human, in vivo; outline: as §3
[20] = Volume of distribution at steady state in plasma of diabetic patient with chronic wound infection at […], iv loading dose followed by […], iv BID for 2 to 3 doses by microdialysis; type: ADME, organism-based; settings: human, read-out: Vdss; outline: as §1
[21] = Drug recovery in thigh interstitial fluid of diabetic patient with chronic wound infection at […], iv loading dose followed by […], iv BID for 2 to 3 doses by microdialysis; type: ADME, organism-based; settings: human, in vivo; outline: as §5
[22] = Ratio of fAUC (0 to 24 hrs) in plasma of diabetic patient with chronic wound infection to MIC for methicillin-resistant Staphylococcus aureus; type: functional
Outline: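 Same patients and IV regimen (100 mg load, then 50 mg q12h). Total plasma levels measured by HPLC over the 12-h steady-state interval were converted to free drug using a polynomial fit of ultrafiltration protein binding, measured in triplicate at 1, 6 and 12 h.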

[23] = AUC (0 to 24 hrs) in wound interstitial fluid of diabetic patient with chronic wound infection at […], iv loading dose followed by […], iv BID for […] by microdialysis; type: ADME, organism-based; set-up: time < 24 hr, route intravenous; settings: human; outline: as §2
Plasma [24] = experiment: AUC (0 to 24 hrs) in plasma of diabetic patient with chronic wound infection at […], iv loading dose followed by […], iv BID for 2 to 3 doses by microdialysis; type: ADME, organism-based; set-up: time < 24 hr, route intravenous; settings: human, in vivo; outline: as §1
[25] = Ratio of AUC (0 to 24 hrs) in thigh interstitial fluid of diabetic patient with chronic wound infection to MIC for methicillin-resistant Staphylococcus aureus; type: functional, Thigh muscle
[26] = Drug penetration in blister fluid of healthy human at […], iv loading dose followed by […], iv BID for 2 to 3 doses by microdialysis; type: ADME, organism-based; settings: in vivo

Molecule `CN(C)c1cc(NC(=O)CNC(C)(C)C)c(O)c2c1C[C@H]1C[C@H]3[C@H](N(C)C)C(O)=C(C(N)=O)C(=O)[C@@]3(O)C(O)=C1C2=O` [TIGECYCLINE] has a RatioAUC/MIC [1] of 17.9, a Cmax [2] of 420 ng/mL and a half-life [3] of 1490 min. The Tmax [4] was 4.38 h, the Drug uptake [5] was 100% and the half-life [6] was 584 min. It also gave a fAUC/MIC [7] of 5.7, an AUC at 24 h [8] of 2520 ng·h/mL and a Tmax [9] of 1.13 h. It also gave a Cmax_unbound (Plasma [10]) of 0.16 µg/mL, a CLss (Plasma [11]) of 0.28 L/h/kg and an MIC90 (Staphylococcus aureus) of 0.12 µg/mL (≈ 0.205 µM). The Cmax [12] was 180 ng/mL, the RatioAUC/MIC [13] was 33.25 and the half-life [14] was 958 min. For the same molecule, the Activity [15] was 57.03%, the Tmax [16] was 3.38 h and the Tmax [17] was 1.13 h. The Cmax [18] was 160 ng/mL, the Drug uptake [19] was 98.94% and the Vd [20] was 3.95 L/kg. It also gave an Activity [21] of 53.48%, a RatioAUC/MIC [22] of 22.1 and an AUC at 24 h [23] of 2600 ng·h/mL. For the same molecule, the AUC (Plasma [24]) was 3.99 µg·h/mL, the RatioAUC/MIC [25] was 21 and the Drug uptake [26] was 74%.
